Assay [1] relates to dispersed, primary rat pituitary cultures. As to the kind of experiment: Static incubation of dispersed anterior pituitary cells, hormone release. The assay is classed as cell-based. As to conditions: for GnRH-stimulated LH release: female pituitary cultures, overnight (24-hour) pretreatment, then GnRH for one hour, Figure 3A and B. The method in brief:
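Rat anterior pituitary cells were trypsin-dispersed and cultured 48 h in tubes (MEM, 10% horse serum, 37°C). Cultures were pretreated 24 h with medium or peptide fragments. Medium was replaced by M199 with 0.1% BSA, 2×10⁻⁵ M bacitracin and 20 mM HEPES, with the same pretreatment. Cells were incubated 30 or 60 min at 37°C ± GnRH, and the incubation was ended by centrifugation. LH was measured by RIA (RP-3 standards) as mean ± SEM.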

Assay [2] relates to GnRH receptor. In words: RT-PCR of GnRH receptor mRNA in dispersed primary pituitary cell cultures. The class given is cell-based, rat. The method in brief: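 Dispersed primary rat anterior pituitary cultures were pretreated overnight with the peptide: male cultures with or without GnRH, female cultures without GnRH. RNA was extracted and reverse-transcribed with oligo d(T) and MMLV RT. SYBR Green real-time PCR was run with primer efficiencies >85%. Changes were calculated by delta delta Ct, normalised to HPRT-1, and compared by t test.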

For assay [3], the system named is pituitary and ovary cell membranes. As to the kind of experiment: Preliminary binding of phoenixin-20 to pituitary and ovary cell membranes. Details: species or system rat. The following applies: data not shown; for displacement of phoenixin-20 binding: pituitary and ovary cell membranes, female rat donors.
Assay [4] concerns Antibodies used in the EIA. In words: Cross-reactivity of the antibodies used in the phoenixin EIA. The assay is classed as binding.
For the next assay, the system named is PNX antiserum. The following applies: rabbit polyclonal antiserum; ref Phoenix Pharmaceuticals, Inc; cited from earlier work.
For another assay, the system named is cFos. As to the kind of experiment: RT-PCR of cFos message in alphaT3-1 gonadotroph cells. The assay is classed as cell-based, mouse. The following applies: alphaT3-1 cells; not shown.
The test system of assay [5] is dispersed pituitary cells from random cycle, female donors. In words: Dynamic. The class given is cell-based, rat. The following applies: 1000nM phoenixin-20 for 24 hours. In a few lines:
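Rat anterior pituitary cells from random-cycle females, trypsin-dispersed (0.1%), cultured 48 h at 37°C in MEM with 10% horse serum. Pretreated 24 h with medium or 1000nM amidated 20-residue peptide, resuspended in M199/0.1% BSA/bacitracin/20 mM HEPES; ~2 million cells perifused on Bio-Gel P2 columns (0.05 ml/min). Peptide present throughout. 5-min fractions: basal, 10 nM GnRH 50 min, medium 50 min, 60 mM KCl 10 min, medium 40 min. LH by RIA (RP-3 standards); mean ± SEM.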

In assay [6] the test system is GnRH receptor. As to the kind of experiment: RT-PCR of GnRH receptor message in alphaT3-1 gonadotroph cells. The assay is classed as cell-based, mouse. As to conditions: alphaT3-1 cells; normalized to GAPDH; Figure 3E. In a few lines: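 Mouse αT3-1 gonadotroph cells were exposed to the peptide. RNA was reverse-transcribed using oligo d(T) and MMLV reverse transcriptase. GnRH receptor message was quantified by SYBR Green real-time PCR with primer efficiencies >85%, using the delta delta Ct method with GAPDH normalisation. Groups were compared by t test.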

The subject of a further assay is male pituitary cells. In words: LH release from similarly prepared male pituitary cells. As to conditions: Supplemental Figure 2. The assay is classed as cell-based, rat.

Ends that are not written are not given here.

The text below walks through data of PMC3556183 (Journal of neuroendocrinology, 2013).

Consider phoenixin, for which, in [1] (dispersed, primary rat pituitary cultures, data not shown), the “basal release of LH, ACTH, prolactin, growth hormone, or TSH” value is reported as “did not alter”. Besides, the “GnRH receptor messenger RNA” value in the assay with GnRH receptor [2] (dispersed pituitary cultures pretreated with phoenixin, medium alone, Figure 3D) is listed as “increased”. Besides, in the assay on GnRH receptor [2] (primary pituitary cell cultures from female donors, Figure 3G), the “GnRH receptor expression in the absence of GnRH” value is listed as “significantly increased”.

“gonadotropin releasing hormone [gonadotropin-releasing hormone]”: in assay [3], the “displacement of phoenixin-20 binding” value is reported as “not displaced”.

As to DVQPPGLKVWSDPF-NH2 [phoenixin-14], the “cross-reaction with the antibodies used in the EIA” value (“cross-reaction” for short) in [4] stood at 100%. Further, in the assay with PNX antiserum, the “cross-reactivity with PNX antiserum in radioimmunoassay” value is recorded as 100%. Moreover, the “GnRH-stimulated LH release” value in [1] is “potentiated”.

Take “phoenixin-20: 20 amino acid amidated form of phoenixin (AGIVQEDVQPPGLKVWSDPF-NH2; UniProt C0HLM6 47-66, looked up)”: in the assay on cFos, the cFos message result is listed as “failed to attain significance”. In addition, the “cross-reaction” value in [4] was found to be 100%. For the same substance, the “cross-reactivity with PNX antiserum in radioimmunoassay” value in the assay with PNX antiserum is on record as 100%. Besides, in assay [5] (10 nM GnRH, Figure 3C), the “LH release when GnRH was included in the perifusate” value was “significantly enhanced”. Moreover, the “basal LH release during perifusion” value in assay [5] (then perifusion columns, no GnRH) is reported as “did not alter”. In the assay on GnRH receptor [6], the GnRH receptor message entry is “increase”. For the same substance, the “GnRH-stimulated LH release” value in assay [1] was “potentiated”. Moreover, in the assay on GnRH receptor [2] (dispersed male anterior pituitary cell cultures, overnight pretreatment, Figure 3D), the “ability of GnRH to upregulate the expression of GnRH receptor” value is “potentiated”. In the assay with male pituitary cells, the “LH release compared to medium alone” value is listed as “no differences”. For the same substance, the “specific binding to pituitary and ovary cell membranes” value in assay [3] (tissues from female rat donors, preliminary experiments) is reported as “bound specifically”.

On to “urocortin (DNPSLSIDLTFHLLRTLLELARTQSQRERAEQNRIIFDSV; ends and bridges not checked; UniProt P55089 83-122, looked up)”, for which the “displacement of phoenixin-20 binding” value in [3] is on record as “not displaced”.

With “angiotensin II (DRVYIHPF; Angiotensin-2; UniProt P01019 25-32, looked up) [reference compound]”, the “cross-reaction” value in assay [4] is given as 0%.
